Test results taken from ChEMBL document CHEMBL4007417, “Target Elucidation by Cocrystal Structures of NADH-Ubiquinone Oxidoreductase of Plasmodium falciparum (PfNDH2) with Small Molecule To Eliminate Drug-Resistant Malaria” (J Med Chem, 2017).
pEC50: −log10 of the molar value. Active and inactive are the calls of the source. The rule behind the calls is not given here.

Tests used:
Plasmodium yoelii [1] = assay: Antimalarial activity against Plasmodium yoelii YM infected in BALB/c mouse assessed as time duration for parasite cure at 10 mg/kg, sc administered BID for 4 days starting at 96 hrs post infection, 8 hrs apart by Giemsa-staining based microscopic analysis; format: functional
Procedure, shortened: (§1)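 P. yoelii-infected mice, n=3 per group. Subcutaneous injection twice daily, 8 h apart, for 4 days starting at 96 h post infection. Growth inhibition read from blood smears at 24 h post treatment. Cure time taken as the minimum period to cure all mice in the group. DMSO controls included.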

Plasmodium yoelii [2] = assay: Antimalarial activity against Plasmodium yoelii YM infected in BALB/c mouse assessed as parasite growth inhibition at 90 mg/kg, sc administered BID for 4 days starting at 96 hrs post infection, 8 hrs apart by Giemsa-staining based microscopic analysis; format: functional; conditions: read-out: GI; procedure, shortened: as §1
Plasmodium yoelii [3] = assay: Antimalarial activity against Plasmodium yoelii YM infected in BALB/c mouse assessed as parasite growth inhibition at 10 mg/kg, sc administered BID for 4 days starting at 96 hrs post infection, 8 hrs apart by Giemsa-staining based microscopic analysis; format: functional; conditions: read-out: GI; procedure, shortened: as §1
Plasmodium yoelii [4] = assay: Antimalarial activity against Plasmodium yoelii YM infected in BALB/c mouse assessed as parasite growth inhibition at 30 mg/kg, sc administered BID for 4 days starting at 96 hrs post infection, 8 hrs apart by Giemsa-staining based microscopic analysis; format: functional; conditions: read-out: GI; procedure, shortened: as §1
Plasmodium yoelii [5] = assay: Antimalarial activity against Plasmodium yoelii YM infected in BALB/c mouse assessed as mouse survival at 10 mg/kg, sc administered BID for 4 days starting at 96 hrs post infection, 8 hrs apart by Giemsa-staining based microscopic analysis; format: functional
Procedure, shortened: (§2)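 Mice inoculated with 1×106 P. yoelii parasites. Subcutaneous dosing for 4 days starting 96 h post infection, given once daily or twice daily 8 h apart. Parasitemia followed on Giemsa-stained blood smears. Survival recorded at 40 days post infection; groups of n=3. DMSO-only mice served as untreated controls.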

Plasmodium falciparum = assay: Antimalarial activity against […] asexual blood stage Plasmodium falciparum 3D7 after 72 hrs by SYBR green-based fluorometric analysis; format: functional; conditions: 3D7, 72 h
Procedure, shortened: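 Mid-ring-stage cultures (~6-10 h post-invasion) at 1% parasitemia and 2% hematocrit, in triplicate. Twofold serial dilutions from a top concentration of 100 nM. Incubated 72 h at 37 °C under 5% CO2/5% O2/90% N2. Lysis buffer containing 5×SYBR Green I added, 20 min in the dark, fluorescence read at ex 485/em 538 nm. EC50 derived.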

Plasmodium yoelii [6] = assay: Antimalarial activity against Plasmodium yoelii YM infected in BALB/c mouse assessed as mouse survival at 30 mg/kg, sc administered BID for 4 days starting at 96 hrs post infection, 8 hrs apart by Giemsa-staining based microscopic analysis; format: functional; procedure, shortened: as §2
Plasmodium yoelii [7] = assay: Antimalarial activity against Plasmodium yoelii YM infected in BALB/c mouse assessed as time duration for parasite cure at 30 mg/kg, sc administered BID for 4 days starting at 96 hrs post infection, 8 hrs apart by Giemsa-staining based microscopic analysis; format: functional; procedure, shortened: as §1
Plasmodium yoelii [8] = assay: Antimalarial activity against Plasmodium yoelii YM infected in BALB/c mouse assessed as parasite cure level at 10 to 90 mg/kg, ip administered on days 1 post infection by Giemsa-stained microscopic analysis; format: functional, organism-based
Procedure, shortened: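 Mice (groups of three) inoculated with 1×10^6 P. yoelii parasites. Single intraperitoneal dose of 10, 30 or 90 mg/kg given 24 h after inoculation. DMSO-only untreated group included. Outcome followed by blood-smear microscopy for cure, with survival scored at 40 days post infection.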

Plasmodium yoelii [9] = assay: Antimalarial activity against Plasmodium yoelii YM infected in BALB/c mouse assessed as time duration for parasite cure at 90 mg/kg, sc administered BID for 4 days starting at 96 hrs post infection, 8 hrs apart by Giemsa-staining based microscopic analysis; format: functional; procedure, shortened: as §1
Plasmodium yoelii [10] = assay: Antimalarial activity against Plasmodium yoelii YM infected in BALB/c mouse assessed as mouse survival at 90 mg/kg, sc administered BID for 4 days starting at 96 hrs post infection, 8 hrs apart by Giemsa-staining based microscopic analysis; format: functional; procedure, shortened: as §2

C[C@H]1[C@@H](O)O[C@@H]2O[C@@]3(C)CC[C@H]4[C@H](C)CC[C@@H]1[C@@]24OO3 [ARTENIMOL]
Time (Plasmodium yoelii [1]): 15 days
inhibition in vivo at 90 mg/kg (Plasmodium yoelii [2]): 100%
inhibition in vivo at 10 mg/kg (Plasmodium yoelii [3]): 100%
inhibition in vivo at 30 mg/kg (Plasmodium yoelii [4]): 100%
survival at 10 mg/kg (Plasmodium yoelii [5]): 100%
pEC50 (Plasmodium falciparum): 8.36
survival at 30 mg/kg (Plasmodium yoelii [6]): 100%
Time (Plasmodium yoelii [7]): 4 days
Activity (Plasmodium yoelii [8]): Active
Time (Plasmodium yoelii [9]): 4 days
survival at 90 mg/kg (Plasmodium yoelii [10]): 100%
